The values below come from ChEMBL document CHEMBL2401716, “Design and stereoselective synthesis of novel isosteviol-fused pyrazolines and pyrazoles as potential anticancer agents” (Eur J Med Chem, 2013).

What all share (format): functional, cell-based
One assay has as its system Raji. As to the kind of experiment: Antiproliferative activity against human Raji cells after 48 hrs by MTT assay. In outline: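 Human B-lymphoma Raji line kept in RPMI-1640 with 10% FBS and 100 U/mL penicillin at 37 °C, 5% CO2, humidified. Cells were plated in 96 wells and treated with compounds for 48 h. MTT (0.5 mg/mL) was added for 4 h, then formazan was taken up in DMSO after supernatant removal and read at 570 nm. Cisplatin served as positive control.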

The next assay relates to HeLa. As to the kind of experiment: Antiproliferative activity against human HeLa cells after 48 hrs by MTT assay. In outline: (§1)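 Cells seeded in 96-well plates and exposed to compounds for 48 h at 37 °C, 5% CO2. MTT (0.5 mg/mL) then added for 4 h. Supernatant removed, formazan dissolved in DMSO, and OD read at 570 nm. Cisplatin served as positive control.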
The next assay has as its system SGC-7901. Kind of assay: Antiproliferative activity against human SGC7901 cells after 48 hrs by MTT assay. Conditions: SGC-7901, 48 h. In outline: as §1
Another assay concerns A549. Kind of assay: Antiproliferative activity against human A549 cells after 48 hrs by MTT assay. Conditions: A549, 48 h. In outline:
as §1

Where only a bound is given, the exact number is not on record here.

For `CCOC(=O)[C@]1(C)CCC[C@@]2(C)[C@@H]3CC[C@@]4(C)C[C@]3(CC[C@@H]21)c1cnn(-c2cccc(Cl)c2Cl)c14`, the IC50 was 5.13 µM in the assay on Raji, > 50 µM in the assay on HeLa, > 50 µM with SGC-7901 and > 50 µM in the assay on A549.
As for `CCOC(=O)[C@]1(C)CCC[C@@]2(C)[C@@H]3CC[C@@]4(C)C[C@]3(CC[C@@H]21)[C@@H]1CN(c2cccc(Cl)c2Cl)N=C14`, the IC50 in the assay with Raji is 22.1 µM; in the assay with HeLa, > 50 µM; in the assay on SGC-7901, > 50 µM; with A549 it was > 50 µM.
For `CCOC(=O)[C@]1(C)CCC[C@@]2(C)[C@@H]3CC[C@@]4(C)C[C@]3(CC[C@@H]21)[C@@H]1CN(c2ccc(C)cc2C)N=C14`, the IC50 is 11.2 µM with Raji, > 50 µM with HeLa, 28.5 µM in the assay with SGC-7901 and > 50 µM in the assay on A549.
`CCOC(=O)[C@]1(C)CCC[C@@]2(C)[C@@H]3CC[C@@]4(C)C[C@]3(CC[C@@H]21)c1cnn(-c2cccc(Cl)c2)c14`: the IC50 in the assay with Raji is 9.54 µM; in the assay with HeLa, > 50 µM; with SGC-7901 it was 26.3 µM; in the assay with A549 it was 28.2 µM.
Turning to `CCOC(=O)[C@]1(C)CCC[C@@]2(C)[C@@H]3CC[C@@]4(C)C[C@]3(CC[C@@H]21)c1cnn(-c2cccc([N+](=O)[O-])c2)c14`, the IC50 in the assay with Raji was 7.4 µM; in the assay on HeLa it was > 50 µM; with SGC-7901, > 50 µM; in the assay with A549, > 50 µM.
As for `CCOC(=O)[C@]1(C)CCC[C@@]2(C)[C@@H]3CC[C@@]4(C)C[C@]3(CC[C@@H]21)c1cnn(-c2ccccc2[N+](=O)[O-])c14`, the IC50 in the assay on Raji was 14.3 µM; in the assay with HeLa it was > 50 µM; in the assay on SGC-7901, 15.6 µM; in the assay on A549 it was 42.3 µM.
For `CCOC(=O)[C@]1(C)CCC[C@@]2(C)[C@@H]3CC[C@@]4(C)C[C@]3(CC[C@@H]21)c1cnn(-c2c(Cl)cccc2Cl)c14`, the IC50 is 5.7 µM in the assay with Raji, 34.9 µM in the assay with HeLa, 27.1 µM in the assay on SGC-7901 and 33.2 µM in the assay on A549.
With `CCOC(=O)[C@]1(C)CCC[C@@]2(C)[C@@H]3CC[C@@]4(C)C[C@]3(CC[C@@H]21)[C@@H]1CN(c2c(C)cccc2C)N=C14`, the IC50 in the assay on Raji was found to be 5.63 µM; in the assay on HeLa, 28.8 µM; with SGC-7901, 16.6 µM; in the assay on A549 it was 17.6 µM.
As to `CCOC(=O)[C@]1(C)CCC[C@@]2(C)[C@@H]3CC[C@@]4(C)C[C@]3(CC[C@@H]21)[C@@H]1CN(c2ccc(Cl)cc2)N=C14`, the IC50 in the assay with Raji, in the assay on HeLa, with SGC-7901 and in the assay with A549 was > 50 µM each time.
In the case of `CCOC(=O)[C@]1(C)CCC[C@@]2(C)[C@@H]3CC[C@@]4(C)C[C@]3(CC[C@@H]21)c1cnn(-c2cc(Cl)cc(Cl)c2)c14`, the IC50 is 15.8 µM in the assay on Raji, > 50 µM with HeLa, > 50 µM in the assay with SGC-7901 and > 50 µM with A549.
With `C[C@@]12CC[C@@H]3[C@@](CC[C@H]4[C@@]3(C)CCC[C@@]4(C)C(=O)O)(CC1=O)C2` [ISOSTEVIOL], the IC50 in the assay on Raji, with HeLa, in the assay with SGC-7901 and in the assay on A549 was > 50 µM each time.
Take `CCOC(=O)[C@]1(C)CCC[C@@]2(C)[C@@H]3CC[C@@]4(C)C[C@]3(CC[C@@H]21)c1cnn(-c2ccc(Br)cc2)c14`: the IC50 was 4.78 µM in the assay with Raji, > 50 µM in the assay with HeLa, 29.6 µM in the assay on SGC-7901 and 23.1 µM with A549.
`CCOC(=O)[C@]1(C)CCC[C@@]2(C)[C@@H]3CC[C@@]4(C)C[C@]3(CC[C@@H]21)[C@@H]1CN(c2ccc(C)c(C)c2)N=C14`: the IC50 in the assay on Raji was 8.36 µM; in the assay on HeLa, > 50 µM; in the assay on SGC-7901, 32.5 µM; in the assay on A549, > 50 µM.
`CCOC(=O)[C@]1(C)CCC[C@@]2(C)[C@@H]3CC[C@@]4(C)C[C@]3(CC[C@@H]21)[C@@H]1CN(c2c(Cl)cccc2Cl)N=C14`: the IC50 with Raji is > 50 µM; in the assay with HeLa, > 50 µM; in the assay with SGC-7901, > 50 µM; in the assay on A549, 11.6 µM.
For `CCOC(=O)[C@]1(C)CCC[C@@]2(C)[C@@H]3CC[C@@]4(C)C[C@]3(CC[C@@H]21)c1cnn(-c2ccc(Cl)cc2)c14`, the half-inhibitory concentration (IC50) in the assay with Raji is 13.8 µM; with HeLa, > 50 µM; in the assay on SGC-7901, 8.44 µM; in the assay with A549, 35.3 µM.
For `CCOC(=O)[C@]1(C)CCC[C@@]2(C)[C@@H]3CC[C@@]4(C)C[C@]3(CC[C@@H]21)[C@@H]1CN(c2cccc(C)c2)N=C14` the same measures were > 50 µM, > 50 µM, > 50 µM and > 50 µM.
For `CCOC(=O)[C@]1(C)CCC[C@@]2(C)[C@@H]3CC[C@@]4(C)C[C@]3(CC[C@@H]21)[C@@H]1CN(c2ccccc2F)N=C14`, the IC50 with Raji was 17.2 µM; in the assay on HeLa it was > 50 µM; with SGC-7901 it was 34.7 µM; with A549, 32.6 µM.
On the same counts, the results for `CCOC(=O)[C@]1(C)CCC[C@@]2(C)[C@@H]3CC[C@@]4(C)C[C@]3(CC[C@@H]21)[C@@H]1CN(c2cc(C)cc(C)c2)N=C14` are > 50 µM, > 50 µM, > 50 µM and > 50 µM.
On to `CCOC(=O)[C@]1(C)CCC[C@@]2(C)[C@@H]3CC[C@@]4(C)C[C@]3(CC[C@@H]21)c1cnn(-c2ccc(Cl)cc2Cl)c14`, for which the IC50 came to 1.09 µM in the assay on Raji, 13.5 µM with HeLa, 2.71 µM in the assay on SGC-7901 and 3.18 µM with A549.
On the same counts, the results for `CCOC(=O)[C@]1(C)CCC[C@@]2(C)[C@@H]3CC[C@@]4(C)C[C@]3(CC[C@@H]21)[C@@H]1CN(c2cc(F)ccc2F)N=C14` are 27.4 µM, > 50 µM, > 50 µM and 20.2 µM.
On the same counts, the results for `CCOC(=O)[C@]1(C)CCC[C@@]2(C)[C@@H]3CC[C@@]4(C)C[C@]3(CC[C@@H]21)c1cnn(-c2cccc(F)c2)c14` are 3.4 µM, > 50 µM, 35.8 µM and 19.2 µM.
Take `CCOC(=O)[C@]1(C)CCC[C@@]2(C)[C@@H]3CC[C@@]4(C)C[C@]3(CC[C@@H]21)[C@@H]1CN(c2cccc(Br)c2)N=C14`: the IC50 is 25.1 µM with Raji, > 50 µM with HeLa, > 50 µM in the assay on SGC-7901 and > 50 µM with A549.
`CCOC(=O)[C@]1(C)CCC[C@@]2(C)[C@@H]3CC[C@@]4(C)C[C@]3(CC[C@@H]21)c1cnn(-c2ccccc2Br)c14`: the concentration for half-maximal inhibition (IC50) in the assay with Raji was determined as 11.3 µM; in the assay with HeLa, 41.1 µM; in the assay with SGC-7901, 30.3 µM; with A549, 17.4 µM.
As for `CCOC(=O)[C@]1(C)CCC[C@@]2(C)[C@@H]3CC[C@@]4(C)C[C@]3(CC[C@@H]21)[C@@H]1CN(c2ccccc2Cl)N=C14`, the IC50 in the assay on Raji, in the assay on HeLa, in the assay with SGC-7901 and with A549 was > 50 µM in each case.
Take `CCOC(=O)[C@]1(C)CCC[C@@]2(C)[C@@H]3CC[C@@]4(C)C[C@]3(CC[C@@H]21)[C@@H]1CN(c2ccc([N+](=O)[O-])cc2)N=C14`: the IC50 in the assay on Raji, in the assay with HeLa, with SGC-7901 and in the assay on A549 was > 50 µM throughout.
For the compound `CCOC(=O)[C@]1(C)CCC[C@@]2(C)[C@@H]3CC[C@@]4(C)C[C@]3(CC[C@@H]21)c1cnn(-c2ccc(Cl)c(Cl)c2)c14`, the IC50 in the assay with Raji was 17.1 µM; in the assay with HeLa it was > 50 µM; in the assay on SGC-7901, > 50 µM; in the assay with A549, > 50 µM.
Consider `CCOC(=O)[C@]1(C)CCC[C@@]2(C)[C@@H]3CC[C@@]4(C)C[C@]3(CC[C@@H]21)c1cnn(-c2cccc(C)c2C)c14`, for which the 50% inhibitory concentration (IC50) is 3.26 µM in the assay on Raji, 37.5 µM in the assay with HeLa, 19.3 µM in the assay with SGC-7901 and 18.2 µM in the assay with A549.
For `CCOC(=O)[C@]1(C)CCC[C@@]2(C)[C@@H]3CC[C@@]4(C)C[C@]3(CC[C@@H]21)c1cnn(-c2ccc([N+](=O)[O-])cc2)c14` the same measures were 10.2 µM, > 50 µM, > 50 µM and > 50 µM.
Regarding `CCOC(=O)[C@]1(C)CCC[C@@]2(C)[C@@H]3CC[C@@]4(C)C[C@]3(CC[C@@H]21)[C@@H]1CN(c2cccc([N+](=O)[O-])c2)N=C14`, the IC50 in the assay on Raji, in the assay on HeLa, in the assay on SGC-7901 and in the assay on A549 was > 50 µM throughout.
